HCV NS3 hel inh: blocks Hepatitis C virus NS3 helicase unwinding; 290,000 tested, 0.56% active; NS3 helicase DNA unwinding, Cy5 molecular beacon fluorescence; inhibition, % at 10.9 µM;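 active = inhibition above the mean of all tested compounds plus 3 SD, set per campaign, cut at about 35% in these data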
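Measured by: Cy5 fluorescence, 0 and 60 min reads / Assay system: NS3 helicase fragment of HCV / Control set: low DMSO, high thioflavine S at 110 µM / Times: 1 h reaction at 25 °C, ATP-initiated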
MEKK3 PB1 HTS: modulators (inhibitors or enhancers) of MEK5 binding to human MEKK3 PB1 domain; binding response (% of control), % at 10 µM; Q99759; 290,000 tested, 1.4% active; bead-based flow cytometry, Alexa488-MEK5 binding to MEKK3; actives lie on both sides; 0 = blocked by unlabeled MEK5, 100 = vehicle; AID 1529;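 active = binding response more than 3 SD above or below the average of its plate-row segment, actives on both sides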;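 note: Alexa488 bead fluorescence after subtracting the streptavidin-only scavenger bead signal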
Target sequence (Q99759 whole entry, looked up, the tested form may be a part): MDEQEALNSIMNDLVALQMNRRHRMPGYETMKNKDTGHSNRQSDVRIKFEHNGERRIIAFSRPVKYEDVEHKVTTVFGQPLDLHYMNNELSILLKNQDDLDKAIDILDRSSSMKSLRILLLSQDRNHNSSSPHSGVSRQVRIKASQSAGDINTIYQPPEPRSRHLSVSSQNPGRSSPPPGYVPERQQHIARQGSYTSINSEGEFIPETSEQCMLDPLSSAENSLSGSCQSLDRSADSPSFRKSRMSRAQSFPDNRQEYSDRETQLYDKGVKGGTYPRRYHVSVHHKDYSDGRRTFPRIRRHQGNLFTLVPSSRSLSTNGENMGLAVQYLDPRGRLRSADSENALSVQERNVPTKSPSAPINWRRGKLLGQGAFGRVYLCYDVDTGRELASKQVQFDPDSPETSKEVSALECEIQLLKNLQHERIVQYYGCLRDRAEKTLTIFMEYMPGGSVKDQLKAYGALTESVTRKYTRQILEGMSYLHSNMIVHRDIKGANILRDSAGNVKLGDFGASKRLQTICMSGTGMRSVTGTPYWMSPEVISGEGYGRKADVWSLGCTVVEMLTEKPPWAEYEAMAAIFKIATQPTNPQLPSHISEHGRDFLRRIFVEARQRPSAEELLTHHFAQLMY
MEKK2wt PB1 HTS: raises or lowers MEK5 binding to wildtype human MEKK2 PB1 domain. Q9Y2U5. bead flow cytometry, Alexa488-MEK5 binding to MEKK2 WT; actives lie on both sides. 290,000 tested, 1.1% active. binding response (% of control), % at 10 µM; in the data active = binding response below about 67% or above about 130%
MEKK2 mut-MEK5: signal of MEK5 binding to mutant human MEKK2 PB1 domain. 290,000 tested, 0.35% active. bead flow cytometry, Alexa488-MEK5 binding to MEKK2 mutant. percent response, % at 10 µM; in the data active = percent response above about 24%, passing the limit was not always enough
DNA FID counter-1: counter-screen for HCV NS3 helicase inhibitors: DNA intercalator displacement | DNA fluorescent intercalator displacement, fluorescence | inhibition, % at 7.9 µM | 290,000 tested, 0.17% active;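 note: higher means more ethidium bromide displaced from hairpin DNA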
T cruzi inh: blocks replication of Trypanosoma cruzi. T. cruzi beta-gal in NIH3T3, luminescence, 90 h. inhibition, % (test concentration not listed). 300,000 tested, 1.4% active;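 active = mean inhibition across valid replicates above about 55%, limit read from the data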;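 note: signal also drops with host cell toxicity which is not excluded here; higher percent means less beta-gal luminescence so fewer parasites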
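Read-out: Parasite load inhibition, % | Test system: Mouse NIH/3T3 fibroblasts infected with β-gal-expressing T. cruzi Tulahuen C4 | Amount: 5,000 cells/well | Medium: DMEM, 2% fetal bovine serum | Signal: GalScreen β-gal luminescence, detergent lysis, 60 min | Timing: 3 h attach, ≥90 h co-culture | Also added: Tulahuen C4 trypomastigotes, 5000/well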
NS3 hel confirm: confirmation of Hepatitis C virus NS3 helicase inhibitors | shares compounds with HCV NS3 hel inh | NS3 helicase DNA unwinding, Cy5 molecular beacon fluorescence | AID 1943 | 1,600 tested, 31% active | inhibition, % at 10.9 µM;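 active = inhibition above the mean of all tested compounds plus 3 SD, cutoff set per campaign, cut at about 36% in these data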
DNA FID counter-2: counter-screen for HCV NS3 helicase inhibitors: DNA intercalator displacement; shares compounds with HCV NS3 hel inh; DNA fluorescent intercalator displacement, fluorescence; inhibition, % at 7.9 µM; 1,600 tested, 4% active; AID 1945;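 note: higher means more displacement of ethidium bromide from the DNA hairpin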
FID counter DR: DNA intercalator displacement in dose response | shares compounds with HCV NS3 hel inh | fluorescent intercalator displacement from DNA, fluorescence | IC50, µM | 120 tested, under 10 active | AID 2172; call rule not given here
A number is an active result; - = inactive; . = no result given; [ ] = dose if it differs, or a comment. Hits are enriched below; roughly 4.1% of the tested compounds scored in any of these assays. Cut-off read from the data, not from the text of the source, unless noted: active = inhibition above about 37%; inactive = the rest.

SMILES	HCV NS3 hel inh	MEKK3 PB1 HTS	MEKK2wt PB1 HTS	MEKK2 mut-MEK5	DNA FID counter-1	T cruzi inh	NS3 hel confirm	DNA FID counter-2	others
N/C(=N\OS(=O)(=O)c1ccc2ccccc2c1)c1cccnc1	-	-	-	-	-	-	.	.
Cc1cc2oc(=O)cc(CN3CCCCC3C)c2cc1C (stereo not drawn)	36	-	-	-	-	-	-	-
CN(C)c1ccc(NC(=O)C2C3C=CC(C3)C2C(=O)O)cc1 (stereo not drawn)	55.7	-	-	-	-	-	-	-
O=C(CC1Nc2ccccc2NC1=O)c1ccccc1 (stereo not drawn)	-	-	-	-	-	-	.	.
CCC(NC(=O)c1cncc(Br)c1)c1ccccc1 (stereo not drawn)	.	.	.	.	.	-	.	.
NC1=NC[C@H](Cc2ccc(O)cc2)N1CCc1cc(C(F)(F)F)cc(C(F)(F)F)c1	.	-	-	-	.	-	.	.
Cc1nc(C(=O)NC2CC2)sc1C1(C)CC(c2cccc([N+](=O)[O-])c2)=NO1 (stereo not drawn)	.	-	-	-	.	-	.	.
CCn1cc(CN2CCC(n3nccc3NC(=O)CCOc3ccccc3)CC2)c(C)n1	-	-	-	-	-	-	.	.
Cc1ccc(-n2ncc(C#N)c2/N=C/N2CCCCCC2)cc1	101	.	.	.	-	-	-	-
CCOC(=O)C(C)On1c(-n2nc(C)cc2C)nc2ccccc2c1=O (stereo not drawn)	-	-	-	-	-	-	.	.
CCOC(=O)c1ccc(N2C(=O)C(O)=C(C(C)=O)C2c2ccc([N+](=O)[O-])cc2)cc1 (stereo not drawn)	45	-	-	-	-	-	36	-
CC(=O)NC(Cc1ccc(F)cc1)C(=O)NC1CCN(C(=O)NCc2ccccc2)CC1 (stereo not drawn)	-	-	-	-	-	-	.	.
O=C(CC1Nc2cccc3cccc(c23)NC1=O)Nc1ccccc1 (stereo not drawn)	67.1	-	-	-	-	-	-	-
O=C(CN1C2CCCC1CC(NC(=O)C1CCCCC1)C2)Nc1ccccc1 (stereo not drawn)	-	-	-	-	-	-	.	.
CCOC(=O)c1ccc(NC(=S)NC(=O)c2nn(CC)cc2Br)cc1	-	-	-	-	-	-	.	.
O=C(Nc1ccc(S(=O)(=O)NCc2ccccc2)cc1)C1CCCCC1	-	-	-	-	-	-	.	.
CC(CC(=O)Nc1ccccc1C(F)(F)F)c1ccccc1 (stereo not drawn)	-	-	-	-	-	-	.	.
CCCCn1c(N)c(N(CCC(C)C)C(=O)CCCc2nc3ccccc3s2)c(=O)[nH]c1=O	38	-	-	-	-	-	-	-
NC(=O)CC1Nc2cccc3cccc(c23)NC1=O (stereo not drawn)	61.5	-	-	-	-	-	-	-
O=C(O)c1ccccc1N/C=C\[N+](=O)[O-]	-	-	-	-	-	-	.	.
COc1ccc(/C(C)=N/NC(=S)NCCc2ccccc2)c(O)c1	42.5	-	-	-	-	-	-	-
CCCc1cnc(N2CCN(S(=O)(=O)c3cccs3)CC2)nc1	-	-	-	-	-	-	.	.
O=C(CSc1nc2scc(-c3ccco3)c2c(=O)n1-c1ccccc1)NCC1CCCO1 (stereo not drawn)	86	-	-	-	-	-	-	-
CCCNC(=S)N1CCN(Cc2ccc3c(c2)OCO3)CC1	54.8	-	-	-	-	-	-	-
CN(C)CCCN(C(=O)c1ccc(S(=O)(=O)N2CCCC2)cc1)c1nc2c(F)cc(F)cc2s1	.	.	.	.	.	-	.	.
COc1ccc(CN(C(=O)c2cnccn2)C(C(=O)NC(C)(C)C)c2cc(OC)c(OC)c(OC)c2)cc1 (stereo not drawn)	-	-	-	-	-	-	.	.

Screening data: PubChem BioAssay, several laboratories
